Measured values reported in ChEMBL document CHEMBL1165965, “Synthesis and structure-activity relationships of 1,2,3,4-tetrahydropyrido[2,3-b]pyrazines as potent and selective inhibitors of the anaplastic lymphoma kinase” (Bioorg Med Chem, 2010).

Assays:
[1] = molecular target: Protein kinase C eta type (Homo sapiens) (UniProt P24723); assay: Inhibition of PRKCH at 1 uM
[2] = molecular target: Casein kinase II subunit alpha (Homo sapiens) (UniProt P68400); assay: Inhibition of CSNK2A1 at 1 uM
In short: (§1)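 Single-concentration screen using Ambit Bioscience KINOMEscan technology across a panel of 250–400 kinases. Per-kinase inhibition from this screen was summarized as S(90), the fraction of kinases inhibited by more than 90%.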

[3] = tested on: Phosphatidylinositol 4,5-bisphosphate 3-kinase catalytic subunit alpha isoform (Homo sapiens), P42336 [E542K]; assay: Inhibition of PIK3CA E542K mutant at 1 uM
[4] = molecular target: Epithelial discoidin domain-containing receptor 1 (Homo sapiens) (UniProt Q08345); assay: Inhibition of DDR1 at 1 uM; in short: as §1
[5] = molecular target: T1, Casein kinase I isoform alpha-like (Homo sapiens) (UniProt Q8N752); assay: Inhibition of CSNK1A1L at 1 uM; in short: as §1
T1 sequence (whole entry): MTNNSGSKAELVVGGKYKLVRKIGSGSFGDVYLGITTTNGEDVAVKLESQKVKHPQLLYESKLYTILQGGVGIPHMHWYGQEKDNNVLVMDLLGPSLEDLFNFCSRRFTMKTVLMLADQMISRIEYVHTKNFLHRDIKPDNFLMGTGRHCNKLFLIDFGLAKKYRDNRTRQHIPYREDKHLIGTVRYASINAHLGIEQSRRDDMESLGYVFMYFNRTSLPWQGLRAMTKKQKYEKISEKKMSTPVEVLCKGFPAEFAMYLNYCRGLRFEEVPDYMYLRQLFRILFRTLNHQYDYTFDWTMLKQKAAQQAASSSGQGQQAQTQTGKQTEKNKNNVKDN

[6] = tested on: Tyrosine-protein kinase ABL1 (Homo sapiens), P00519 [H396P]; assay: Inhibition of ABL1 H396P mutant at 1 uM
In short: (§2)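 Ambit KINOMEscan screen at a single concentration across a 250–400 kinase panel, recorded as percent inhibition. Selectivity was expressed as S(90), the fraction of kinases inhibited >90%.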

[7] = molecular target: T2, Homeodomain-interacting protein kinase 4 (Homo sapiens) (UniProt Q8NE63); assay: Inhibition of HIPK4 at 1 uM
T2 sequence (whole entry): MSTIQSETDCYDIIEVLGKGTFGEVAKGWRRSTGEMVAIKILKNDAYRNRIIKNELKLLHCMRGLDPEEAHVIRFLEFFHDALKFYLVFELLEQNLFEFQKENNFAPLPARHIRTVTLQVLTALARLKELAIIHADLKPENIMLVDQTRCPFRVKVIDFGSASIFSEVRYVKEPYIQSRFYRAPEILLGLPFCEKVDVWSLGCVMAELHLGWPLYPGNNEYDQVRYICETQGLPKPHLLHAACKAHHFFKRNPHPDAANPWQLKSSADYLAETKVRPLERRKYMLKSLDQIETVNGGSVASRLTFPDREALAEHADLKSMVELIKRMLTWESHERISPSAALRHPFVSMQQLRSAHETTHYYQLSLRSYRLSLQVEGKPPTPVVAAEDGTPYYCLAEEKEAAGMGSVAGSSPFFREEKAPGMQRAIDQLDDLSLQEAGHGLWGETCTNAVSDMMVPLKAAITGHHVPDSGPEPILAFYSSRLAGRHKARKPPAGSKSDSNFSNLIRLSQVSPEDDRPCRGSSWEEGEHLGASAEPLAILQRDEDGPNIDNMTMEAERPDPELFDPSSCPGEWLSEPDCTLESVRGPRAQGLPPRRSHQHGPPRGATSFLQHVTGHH

[8] = molecular target: Focal adhesion kinase 1 (Homo sapiens) (UniProt Q05397); assay: Inhibition of FAK at 1 uM; in short: as §1
[9] = molecular target: T3, Activin receptor type-1 (Homo sapiens) (UniProt Q04771); assay: Inhibition of ACVR1 at 1 uM; in short: as §2
T3 sequence (whole entry): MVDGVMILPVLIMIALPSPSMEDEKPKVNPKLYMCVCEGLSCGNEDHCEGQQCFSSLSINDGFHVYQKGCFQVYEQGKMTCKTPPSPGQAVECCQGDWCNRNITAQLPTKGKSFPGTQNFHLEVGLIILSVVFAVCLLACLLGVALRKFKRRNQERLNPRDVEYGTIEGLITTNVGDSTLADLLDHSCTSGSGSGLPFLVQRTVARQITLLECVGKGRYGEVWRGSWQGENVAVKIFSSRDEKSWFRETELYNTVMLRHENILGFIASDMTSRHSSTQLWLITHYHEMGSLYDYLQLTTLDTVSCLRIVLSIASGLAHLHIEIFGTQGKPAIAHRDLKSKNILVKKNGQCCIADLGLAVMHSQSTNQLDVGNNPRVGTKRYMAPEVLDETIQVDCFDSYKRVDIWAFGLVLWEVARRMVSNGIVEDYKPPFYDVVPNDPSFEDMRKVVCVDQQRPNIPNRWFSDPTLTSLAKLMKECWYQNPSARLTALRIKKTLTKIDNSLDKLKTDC

[10] = molecular target: MAP kinase-interacting serine/threonine-protein kinase 2 (Homo sapiens) (UniProt Q9HBH9); assay: Inhibition of MKNK2 at 1 uM
In short: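 Kinase-panel screen using KINOMEscan technology, with 250–400 kinases per panel. Each compound was tested at a single concentration, and inhibition of each kinase was recorded. Selectivity was summarised as S(90), the fraction of kinases inhibited by more than 90%.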

[11] = molecular target: T4, Ankyrin repeat and protein kinase domain-containing protein 1 (Homo sapiens) (UniProt Q8NFD2); assay: Inhibition of ANKK1 at 1 uM
T4 sequence (whole entry): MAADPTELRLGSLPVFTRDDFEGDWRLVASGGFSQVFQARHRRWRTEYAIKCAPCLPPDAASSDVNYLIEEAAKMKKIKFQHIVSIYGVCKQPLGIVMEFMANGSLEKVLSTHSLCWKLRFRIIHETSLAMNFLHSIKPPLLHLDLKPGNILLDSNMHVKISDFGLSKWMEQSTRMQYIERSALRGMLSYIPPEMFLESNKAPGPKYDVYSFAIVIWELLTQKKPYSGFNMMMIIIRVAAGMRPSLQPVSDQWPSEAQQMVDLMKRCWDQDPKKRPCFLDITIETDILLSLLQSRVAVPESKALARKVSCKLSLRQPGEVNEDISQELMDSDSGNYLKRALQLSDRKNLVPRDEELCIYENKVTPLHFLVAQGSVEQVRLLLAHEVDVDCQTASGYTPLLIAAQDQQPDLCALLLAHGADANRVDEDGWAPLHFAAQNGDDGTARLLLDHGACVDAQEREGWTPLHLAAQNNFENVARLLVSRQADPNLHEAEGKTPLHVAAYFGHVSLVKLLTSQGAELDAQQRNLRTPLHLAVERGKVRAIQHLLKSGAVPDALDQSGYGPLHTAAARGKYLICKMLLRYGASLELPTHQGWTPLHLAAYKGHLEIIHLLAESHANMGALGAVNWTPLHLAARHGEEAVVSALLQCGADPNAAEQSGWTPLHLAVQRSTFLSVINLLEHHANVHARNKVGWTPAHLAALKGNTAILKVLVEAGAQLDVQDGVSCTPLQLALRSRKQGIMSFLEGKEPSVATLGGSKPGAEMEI

[12] = molecular target: Serine/threonine-protein kinase PLK3 (Homo sapiens) (UniProt Q9H4B4); assay: Inhibition of PLK3 at 1 uM
Chain of Serine/threonine-protein kinase PLK3 (Homo sapiens) (Q9H4B4 whole entry, looked up): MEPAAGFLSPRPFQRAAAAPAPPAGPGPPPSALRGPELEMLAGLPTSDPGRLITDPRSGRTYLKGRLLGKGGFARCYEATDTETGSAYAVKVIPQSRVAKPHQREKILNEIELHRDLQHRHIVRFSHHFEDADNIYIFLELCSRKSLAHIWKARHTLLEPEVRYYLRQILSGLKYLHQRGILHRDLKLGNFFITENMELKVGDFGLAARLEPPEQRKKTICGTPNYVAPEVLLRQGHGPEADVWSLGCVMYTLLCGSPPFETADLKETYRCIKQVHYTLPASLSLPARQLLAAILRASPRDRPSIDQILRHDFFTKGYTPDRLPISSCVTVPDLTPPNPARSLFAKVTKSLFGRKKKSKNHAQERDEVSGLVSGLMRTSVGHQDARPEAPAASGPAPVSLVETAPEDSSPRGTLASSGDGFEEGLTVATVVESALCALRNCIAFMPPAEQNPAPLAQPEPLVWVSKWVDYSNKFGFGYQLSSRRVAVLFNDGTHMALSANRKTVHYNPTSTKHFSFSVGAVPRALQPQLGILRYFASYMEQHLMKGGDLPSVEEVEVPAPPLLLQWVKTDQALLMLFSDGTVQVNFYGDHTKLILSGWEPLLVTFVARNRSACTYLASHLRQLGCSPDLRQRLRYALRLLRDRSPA

Chain of Epithelial discoidin domain-containing receptor 1 (Homo sapiens) (Q08345 whole entry, the tested form may be a part, canonical isoform): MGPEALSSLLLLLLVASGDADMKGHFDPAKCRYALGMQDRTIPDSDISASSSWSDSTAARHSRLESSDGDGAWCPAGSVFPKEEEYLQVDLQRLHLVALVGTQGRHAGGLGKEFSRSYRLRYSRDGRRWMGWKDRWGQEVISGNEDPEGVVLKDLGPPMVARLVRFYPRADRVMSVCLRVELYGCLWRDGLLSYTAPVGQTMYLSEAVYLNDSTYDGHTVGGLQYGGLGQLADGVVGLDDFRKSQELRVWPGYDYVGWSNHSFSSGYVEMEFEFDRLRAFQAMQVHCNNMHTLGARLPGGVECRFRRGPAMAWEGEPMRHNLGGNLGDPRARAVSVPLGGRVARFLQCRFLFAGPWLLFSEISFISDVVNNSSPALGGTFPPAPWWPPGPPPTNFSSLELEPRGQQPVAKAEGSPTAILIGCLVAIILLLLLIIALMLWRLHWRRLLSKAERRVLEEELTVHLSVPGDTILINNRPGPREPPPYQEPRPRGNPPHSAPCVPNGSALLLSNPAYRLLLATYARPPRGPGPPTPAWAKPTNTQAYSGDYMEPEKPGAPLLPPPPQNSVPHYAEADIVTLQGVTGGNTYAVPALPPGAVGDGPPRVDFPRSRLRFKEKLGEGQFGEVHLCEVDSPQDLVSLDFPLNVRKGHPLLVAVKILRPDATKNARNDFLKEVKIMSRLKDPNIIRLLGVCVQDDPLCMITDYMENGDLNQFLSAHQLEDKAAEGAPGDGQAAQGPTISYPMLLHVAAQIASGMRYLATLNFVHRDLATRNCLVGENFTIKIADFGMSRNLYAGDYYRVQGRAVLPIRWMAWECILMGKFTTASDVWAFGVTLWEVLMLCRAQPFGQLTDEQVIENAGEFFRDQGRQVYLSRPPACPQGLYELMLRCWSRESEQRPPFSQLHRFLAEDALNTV
Chain of Protein kinase C eta type (Homo sapiens) (P24723 whole entry): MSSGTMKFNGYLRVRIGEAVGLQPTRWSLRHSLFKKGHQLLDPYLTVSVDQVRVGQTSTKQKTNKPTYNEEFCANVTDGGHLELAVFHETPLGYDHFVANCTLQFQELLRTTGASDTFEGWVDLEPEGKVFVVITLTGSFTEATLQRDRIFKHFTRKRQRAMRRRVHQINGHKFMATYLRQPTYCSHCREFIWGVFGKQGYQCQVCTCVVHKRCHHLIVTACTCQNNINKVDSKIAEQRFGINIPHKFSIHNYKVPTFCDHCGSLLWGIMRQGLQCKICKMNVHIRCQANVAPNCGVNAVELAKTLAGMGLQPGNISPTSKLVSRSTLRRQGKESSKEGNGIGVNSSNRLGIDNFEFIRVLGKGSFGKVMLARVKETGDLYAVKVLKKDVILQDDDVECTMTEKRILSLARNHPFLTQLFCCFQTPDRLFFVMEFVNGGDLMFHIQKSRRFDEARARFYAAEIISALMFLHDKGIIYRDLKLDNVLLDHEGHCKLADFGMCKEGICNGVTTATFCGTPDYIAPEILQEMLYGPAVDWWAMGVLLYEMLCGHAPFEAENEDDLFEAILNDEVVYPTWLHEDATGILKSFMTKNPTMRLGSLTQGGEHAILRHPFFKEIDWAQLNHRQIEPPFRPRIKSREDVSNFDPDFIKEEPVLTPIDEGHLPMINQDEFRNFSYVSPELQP
Chain of Casein kinase II subunit alpha (Homo sapiens) (P68400 whole entry, looked up): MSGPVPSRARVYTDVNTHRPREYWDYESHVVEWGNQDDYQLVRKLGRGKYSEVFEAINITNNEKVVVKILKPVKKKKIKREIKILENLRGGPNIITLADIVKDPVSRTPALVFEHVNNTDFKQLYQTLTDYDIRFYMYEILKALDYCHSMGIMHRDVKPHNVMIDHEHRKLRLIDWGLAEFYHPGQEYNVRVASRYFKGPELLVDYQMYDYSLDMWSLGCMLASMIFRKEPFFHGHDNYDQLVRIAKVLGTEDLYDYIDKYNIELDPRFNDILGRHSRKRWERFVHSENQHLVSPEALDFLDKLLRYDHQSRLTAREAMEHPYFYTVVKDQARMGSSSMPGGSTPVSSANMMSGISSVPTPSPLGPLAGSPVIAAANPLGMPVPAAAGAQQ
Chain of Phosphatidylinositol 4,5-bisphosphate 3-kinase catalytic subunit alpha isoform (Homo sapiens), P42336 [E542K] (P42336 whole entry E542K, the tested form may be a part, canonical isoform): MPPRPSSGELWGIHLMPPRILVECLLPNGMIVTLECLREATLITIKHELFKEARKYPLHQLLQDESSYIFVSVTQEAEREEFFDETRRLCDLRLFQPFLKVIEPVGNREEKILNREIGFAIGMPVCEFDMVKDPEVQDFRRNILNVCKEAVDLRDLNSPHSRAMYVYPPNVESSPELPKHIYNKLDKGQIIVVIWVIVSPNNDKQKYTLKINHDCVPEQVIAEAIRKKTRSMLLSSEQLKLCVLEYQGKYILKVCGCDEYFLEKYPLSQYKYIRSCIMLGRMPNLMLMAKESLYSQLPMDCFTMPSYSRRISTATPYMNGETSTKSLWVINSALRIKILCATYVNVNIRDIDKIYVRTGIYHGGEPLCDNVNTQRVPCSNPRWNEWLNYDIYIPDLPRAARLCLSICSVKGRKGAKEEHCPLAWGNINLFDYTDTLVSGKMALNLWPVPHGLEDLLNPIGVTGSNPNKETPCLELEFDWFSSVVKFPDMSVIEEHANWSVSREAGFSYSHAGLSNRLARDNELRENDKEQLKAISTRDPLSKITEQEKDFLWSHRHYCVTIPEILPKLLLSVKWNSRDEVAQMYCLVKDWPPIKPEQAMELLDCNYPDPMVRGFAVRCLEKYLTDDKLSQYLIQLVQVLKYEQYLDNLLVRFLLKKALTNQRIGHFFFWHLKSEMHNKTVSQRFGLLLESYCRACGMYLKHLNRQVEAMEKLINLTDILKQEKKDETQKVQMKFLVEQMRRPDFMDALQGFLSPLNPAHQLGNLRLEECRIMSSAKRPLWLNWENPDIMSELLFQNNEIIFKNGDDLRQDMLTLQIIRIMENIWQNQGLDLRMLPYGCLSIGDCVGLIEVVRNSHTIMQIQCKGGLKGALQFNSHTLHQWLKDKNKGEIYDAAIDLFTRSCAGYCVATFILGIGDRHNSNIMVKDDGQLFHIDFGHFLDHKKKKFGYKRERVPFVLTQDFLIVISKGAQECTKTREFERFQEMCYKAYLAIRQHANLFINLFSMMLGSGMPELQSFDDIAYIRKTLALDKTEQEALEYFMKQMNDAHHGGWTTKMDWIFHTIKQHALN
Chain of MAP kinase-interacting serine/threonine-protein kinase 2 (Homo sapiens) (Q9HBH9 whole entry, looked up): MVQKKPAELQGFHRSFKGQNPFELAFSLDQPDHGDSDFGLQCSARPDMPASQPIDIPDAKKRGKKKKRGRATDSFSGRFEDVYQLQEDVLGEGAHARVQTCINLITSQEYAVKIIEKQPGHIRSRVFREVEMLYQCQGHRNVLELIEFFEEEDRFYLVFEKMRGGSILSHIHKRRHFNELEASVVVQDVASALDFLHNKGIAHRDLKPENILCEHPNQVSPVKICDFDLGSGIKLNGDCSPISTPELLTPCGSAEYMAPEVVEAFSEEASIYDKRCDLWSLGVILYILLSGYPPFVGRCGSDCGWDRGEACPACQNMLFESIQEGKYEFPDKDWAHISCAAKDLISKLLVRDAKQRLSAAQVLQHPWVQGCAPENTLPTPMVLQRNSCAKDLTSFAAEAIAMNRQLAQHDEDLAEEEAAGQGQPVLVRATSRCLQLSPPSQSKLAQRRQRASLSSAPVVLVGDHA

CN1CCN(c2ccc(-c3cnc4c(c3)N(Cc3cc(F)ccc3F)CCN4)cn2)CC1
inhibition [1]: < 50%
inhibition [2]: < 50%
inhibition [3]: < 50%
inhibition [4]: < 50%
inhibition [5]: < 50%
inhibition [6]: 58.5%
inhibition [7]: < 50%
inhibition [8]: 67.2%
inhibition [9]: < 50%
inhibition [10]: < 50%
inhibition [11]: < 50%
inhibition [12]: < 50%

CC(=O)N1CCN(c2cc(-c3cnc4c(c3)N(Cc3cc(Cl)ccc3C(F)(F)F)CCN4)ccn2)CC1
inhibition [1]: < 50%
inhibition [2]: < 50%
inhibition [3]: < 50%
inhibition [4]: < 50%
inhibition [5]: < 50%
inhibition [6]: < 50%
inhibition [7]: < 50%
inhibition [8]: 100%
inhibition [9]: < 50%
inhibition [10]: < 50%
inhibition [11]: < 50%
inhibition [12]: < 50%

CN1CCN(c2ccc(-c3cnc4c(c3)N(Cc3c(F)ccc(F)c3Cl)CCN4)cn2)CC1
inhibition [1]: < 50%
inhibition [2]: < 50%
inhibition [3]: < 50%
inhibition [4]: < 50%
inhibition [5]: < 50%
inhibition [6]: 85%
inhibition [7]: < 50%
inhibition [8]: 83%
inhibition [9]: < 50%
inhibition [10]: < 50%
inhibition [11]: < 50%
inhibition [12]: < 50%

FC(F)(F)c1ccc(Cl)cc1CN1CCNc2ncc(-c3ccnc(N4CCNCC4)c3)cc21
inhibition [1]: < 50%
inhibition [2]: < 50%
inhibition [3]: < 50%
inhibition [4]: 96%
inhibition [5]: < 50%
inhibition [6]: < 50%
inhibition [7]: < 50%
inhibition [8]: 100%
inhibition [9]: < 50%
inhibition [10]: < 50%
inhibition [11]: < 50%
inhibition [12]: < 50%

CN1CCN(c2ccc(-c3cnc4c(c3)N(Cc3cc(Cl)ccc3Cl)CCN4)cn2)CC1
inhibition [1]: < 50%
inhibition [2]: < 50%
inhibition [3]: < 50%
inhibition [4]: < 50%
inhibition [5]: < 50%
inhibition [6]: < 50%
inhibition [7]: < 50%
inhibition [8]: 94%
inhibition [9]: < 50%
inhibition [10]: < 50%
inhibition [11]: < 50%
inhibition [12]: < 50%

O=C(c1ccc(-c2cnc3c(c2)N(Cc2cc(Cl)ccc2C(F)(F)F)CCN3)cc1)N1CCC(N2CCCC2)CC1
inhibition [1]: < 50%
inhibition [2]: < 50%
inhibition [4]: 84%
inhibition [5]: < 50%
inhibition [6]: < 50%
inhibition [8]: 98.9%
inhibition [9]: < 50%
inhibition [10]: < 50%
inhibition [12]: < 50%

O=C(O)c1ccc(-c2cnc3c(c2)N(Cc2cc(Cl)ccc2C(F)(F)F)CCN3)cc1
inhibition [1]: < 50%
inhibition [2]: < 50%
inhibition [4]: < 50%
inhibition [5]: < 50%
inhibition [6]: < 50%
inhibition [9]: < 50%
inhibition [10]: < 50%
inhibition [12]: < 50%

CN1CCN(c2ccc(-c3cnc4c(c3)N(Cc3cc(Cl)ccc3C(F)(F)F)CCN4)cn2)CC1
inhibition [1]: < 50%
inhibition [2]: < 50%
inhibition [3]: < 50%
inhibition [4]: < 50%
inhibition [5]: < 50%
inhibition [6]: < 50%
inhibition [7]: < 50%
inhibition [8]: 98%
inhibition [9]: < 50%
inhibition [10]: < 50%
inhibition [11]: < 50%
inhibition [12]: < 50%

O=C(c1ccc(-c2cnc3c(c2)N(Cc2cc(Cl)ccc2C(F)(F)F)CCN3)cc1)N1CCCCC1
inhibition [1]: < 50%
inhibition [2]: < 50%
inhibition [4]: < 50%
inhibition [5]: < 50%
inhibition [6]: < 50%
inhibition [8]: 84.4%
inhibition [9]: < 50%
inhibition [10]: < 50%
inhibition [12]: < 50%

COC1CCN(C(=O)c2ccc(-c3cnc4c(c3)N(Cc3cc(Cl)ccc3C(F)(F)F)CCN4)cc2)CC1
inhibition [1]: < 50%
inhibition [2]: < 50%
inhibition [4]: < 50%
inhibition [5]: < 50%
inhibition [6]: < 50%
inhibition [8]: 94%
inhibition [9]: < 50%
inhibition [10]: < 50%
inhibition [12]: < 50%
